Published values pooled from the literature.
Method: competition with immobilised ligand
RPS6KA4 N-terminal kinase domain: Ribosomal protein S6 kinase alpha-4, N-terminal kinase domain (RPS6KA4, Homo sapiens, UniProt O75676)
RPS6KA4 C-terminal kinase domain: Ribosomal protein S6 kinase alpha-4, C-terminal kinase domain (RPS6KA4, Homo sapiens, UniProt O75676)

Structure (SMILES) | target | test | setting | remaining binding
Cc1noc([C@H]2C[C@@H](c3ccc(C(F)(F)F)cc3)CN(C(=O)N3CCS(=O)(=O)C3)C2)n1 | RPS6KA4 N-terminal kinase domain | cell-free assay | 1 µM | 100%
COc1cnc(Nc2cccc(S(N)(=O)=O)c2)nc1N1CCN(c2ccccc2)C(=O)C1 | RPS6KA4 N-terminal kinase domain | binding | 1 µM | 100%
O=C(NCC1CCOCC1)c1n[nH]cc1NC(=O)c1c(F)cccc1F | RPS6KA4 C-terminal kinase domain | binding | 1 µM | 29%
CO[C@@H](C)c1c(Nc2ccc([C@H](N(C)C(=O)C3CCS(=O)(=O)CC3)C(F)(F)F)cc2)cnc2cc(Cl)nn12 | RPS6KA4 N-terminal kinase domain | cell-free assay | 1 µM | 86%
N[C@@H]1CCN(c2nccc(-c3cnn4ncccc34)n2)C1 | RPS6KA4 C-terminal kinase domain | binding | 1 µM | 100%
O=C(NCCCC1CCCCC1)c1ccc(CNC(=O)c2cnn(-c3ccccc3)c2C(F)(F)F)cc1 | RPS6KA4 C-terminal kinase domain | cell-free assay | 0.1 µM | 90%
O=C(Nc1c[nH]nc1C(=O)NC1CCNCC1)c1cc(F)cc(F)c1 | RPS6KA4 C-terminal kinase domain | binding | 1 µM | 34%
CNC(=O)[C@@H]1CC[C@@H](n2c(-c3ccc4cnccc4c3)nc3ccc(C(=O)NCc4cccc(C(N)=O)c4)cc32)C1 | RPS6KA4 N-terminal kinase domain | binding | 1 µM | 100%
COc1ncc2cc3ccccc3nc2c1C#N | RPS6KA4 C-terminal kinase domain | cell-free assay | 5 µM | 58%
C[C@@H]1CCN(c2nccc(-c3cnn4ncccc34)n2)C1 | RPS6KA4 C-terminal kinase domain | binding | 1 µM | 58%
CS(=O)(=O)NCC[C@H](NC(=O)c1cncc2c1cnn2-c1ccc(F)cc1)c1ccnc(S(C)(=O)=O)c1 | RPS6KA4 N-terminal kinase domain | cell-free assay | 1 µM | 85%
O=C(c1ccc(Nc2ncc(Cl)c(-c3cc4ccccc4s3)n2)cc1)N1CCC(N2CCCC2)CC1 | RPS6KA4 N-terminal kinase domain | binding | 1 µM | 100%
O=C(N1CCS(=O)(=O)CC1)N1C[C@H](c2ccc(OC(F)(F)F)cc2)C[C@H](c2nc(C3CC3)no2)C1 | RPS6KA4 N-terminal kinase domain | cell-free assay | 1 µM | 100%
Cc1cnn2ncc(-c3ccnc(N(C)C)n3)c2c1 | RPS6KA4 C-terminal kinase domain | binding | 1 µM | 62%
c1cncc(-c2cccc(Nc3nccc(NC4CCCCC4)n3)c2)c1 | RPS6KA4 C-terminal kinase domain | binding | 10 µM | 100%
C[C@@H](c1ccc(-n2cnc3c(N)ncnc32)cc1)N1CCc2nn(C)c(Cc3ccccc3)c2C1=O | RPS6KA4 N-terminal kinase domain | binding | 0.1 µM | 84%
CN(C(=O)c1ccccc1)c1cc(N(C)c2ccc3c(c2)CCc2ccc(C(=O)NCCN4CCOCC4)cc2C3=O)ccc1F | RPS6KA4 N-terminal kinase domain | cell-free assay | 1 µM | 59%

Structure (SMILES) | target | test | setting | remaining binding
O=C(c1ccc(Nc2ncc(Cl)c(-c3ccc(Cl)s3)n2)cc1)N1CCC(N2CCCC2)CC1 | RPS6KA4 N-terminal kinase domain | binding | 1 µM | 100%
CCN1CCN(Cc2ccc(C(=O)Nc3ccc(C)c(Oc4ccc5c(c4)CC(=O)N5)c3)cc2C(F)(F)F)CC1 | RPS6KA4 C-terminal kinase domain | binding | 1 µM | 100%
CN(CCCC(F)(F)F)c1nccc(-c2cnn3ncccc23)n1 | RPS6KA4 C-terminal kinase domain | binding | 1 µM | 100%
COc1cnc(Nc2cccc(S(N)(=O)=O)c2)nc1N1CCN(c2ccccc2)CC1 | RPS6KA4 C-terminal kinase domain | binding | 1 µM | 89%
O=S(=O)(NC1CCC(c2cc(F)ccc2F)(S(=O)(=O)c2ccc(Cl)cc2)CC1)C(F)(F)F (stereo not drawn) | RPS6KA4 N-terminal kinase domain | cell-free assay | 1 µM | 100%
Cc1cnc(Nc2ccc(C(=O)N3CCC(N4CCCC4)CC3)cc2)nc1-c1cc2ccccc2s1 | RPS6KA4 N-terminal kinase domain | binding | 1 µM | 100%
Nc1ncc2c(n1)-c1c([nH]c3ccc(C#CC4CC4)cc13)CCCC2 | RPS6KA4 C-terminal kinase domain | binding | 1 µM | 93%
O=C(Nc1cccnn1)N1CC(C/C=C/c2cncc(Oc3ccc(C(F)(F)F)cn3)n2)C1 | RPS6KA4 N-terminal kinase domain | cell-free assay | 1 µM | 100%
CN(C)c1ncc(F)c(-c2cnn3ncccc23)n1 | RPS6KA4 N-terminal kinase domain | binding | 1 µM | 89%
O=C(NCCCN1CCOCC1)c1ccc(Nc2ncc(Cl)c(-c3ccc(Cl)s3)n2)cc1 | RPS6KA4 N-terminal kinase domain | binding | 1 µM | 100%
F[C@@H]1CCN(c2nccc(-c3cnn4ncccc34)n2)C1 | RPS6KA4 C-terminal kinase domain | binding | 1 µM | 92%
O=C(NCCCN1CCOCC1)c1ccc(Nc2nccc(-c3cc4ccccc4s3)n2)cc1 | RPS6KA4 C-terminal kinase domain | binding | 1 µM | 19%
FC(F)(F)Oc1cccc(-c2cnc3ccc(-c4ccncc4)nn23)c1 | RPS6KA4 C-terminal kinase domain | binding | 5 µM | 87%
C=CC(=O)N1CCC(C(=O)NCC(=O)N2CCN(c3nc(-c4cnc(N)nc4C(F)F)nc(N4CCOCC4)n3)CC2)CC1 | RPS6KA4 N-terminal kinase domain | binding | 1 µM | 82%
O=C(c1ccc(Nc2nccc(-c3cc4ccccc4s3)n2)cc1)N1CCC(N2CCCC2)CC1 | RPS6KA4 N-terminal kinase domain | binding | 1 µM | 100%
c1cnn2ncc(-c3ccnc(N4CCC45COC5)n3)c2c1 | RPS6KA4 N-terminal kinase domain | binding | 1 µM | 91%
